Each structure is given as a SMILES string. Active and inactive are the calls of the source. The rule behind the calls is not given here.

The species entered for the first experiment is Xenopus laevis. Kind of experiment: Induction of cleavage arrest in embryonic cells of Xenopus laevis stage 8 blastulae after 20 hrs by animal cap assay. The class given is functional, cell-based. Summed up: (§1)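 Single inner-surface cells taken from animal caps of X. laevis stage 8 blastulae, freed in Ca/Mg-free medium (50 mM phosphate, 35 mM NaCl, 1 mM KCl, pH 7.0). Two or three cells per well in NAM/2 with 2 mg/mL γ-globulin, non-nutritive. Test concentrations 0.1, 0.5, 2, 10, 50 and 200 µg/mL. Cultured 20 h at 25 °C. Read-out: percentage of cells with cleavage arrest.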
For `C=C1[C@H](OC(C)=O)[C@@H](OC(=O)c2ccccc2)[C@@H](OC(C)=O)C(C)(C)[C@H]2O[C@](O)([C@H](C)C2=O)[C@@]2(OC(C)=O)C[C@H](C)[C@H](OC(C)=O)[C@@H]2[C@H]1OC(C)=O`, the result was inactive.

As for `C=C1[C@H](OC(=O)c2ccccc2)[C@H]2[C@@H](OC(C)=O)[C@](C)(O)[C@H](OC(C)=O)[C@]2(O)C(=O)[C@@H](C)[C@H]2O[C@@H]2C(C)(C)C(=O)[C@H](O)[C@H]1OC(=O)c1ccccc1`, the result was inactive.

System in another experiment: not listed separately
Kind of experiment: Induction of cleavage arrest in embryonic cells of Xenopus laevis stage 8 blastulae at 0.5 ug/mL after 20 hrs by animal cap assay. The class given is functional. The method in brief: as §1
In turn, `CCCCC/C=C/C=C/C(=O)OCC1=C[C@@H]2C(=O)[C@]3(C=C(C)[C@H](O)[C@@]3(O)[C@@H]1O)[C@H](C)C[C@@H]1[C@H]2C1(C)C` had an Activity greater than 75%.

Compound `CCCCC/C=C\C=C\C(=O)O[C@H]1C(C)=C[C@]23C(=O)[C@@H](C=C(CO)[C@@H](O)[C@]12O)[C@H]1[C@@H](C[C@H]3C)C1(C)C` had an Activity greater than 75%.

Turning to `CCCCC/C=C/C=C/C(=O)O[C@H]1C(C)=C[C@]23C(=O)[C@@H](C=C(CO)[C@@H](O)[C@]12O)[C@H]1[C@@H](C[C@H]3C)C1(C)C`, the Activity was greater than 75%.

As to `CCCCC/C=C/C=C/C(=O)O[C@H]1C(C)=C[C@]23C(=O)[C@@H](C=C(COC(C)=O)[C@@H](O)[C@]12O)[C@H]1[C@@H](C[C@H]3C)C1(C)C`, the Activity is listed as greater than 75%.

For `CCCCC/C=C\C=C\C(=O)OCC1=C[C@@H]2C(=O)[C@]3(C=C(C)[C@H](O)[C@@]3(O)[C@@H]1O)[C@H](C)C[C@@H]1[C@H]2C1(C)C`, the Activity is on record as greater than 75%.

As to `CCCCC/C=C/C=C/C(=O)O[C@@H]1C(CO)=C[C@@H]2C(=O)[C@]3(C=C(C)[C@H](O)[C@@]13O)[C@H](C)C[C@@H]1[C@H]2C1(C)C`, the Activity is given as greater than 75%.

With `CCCCCCCCCC(=O)OCC1=C[C@@H]2C(=O)[C@]3(C=C(C)[C@H](O)[C@@]3(O)[C@@H]1O)[C@H](C)C[C@@H]1[C@H]2C1(C)C`, the Activity was greater than 75%.

As to `CCCCC/C=C\C=C\C(=O)O[C@H]1C(C)=C[C@]23C(=O)[C@@H](C=C(CO)[C@@H](OC(C)=O)[C@]12O)[C@H]1[C@@H](C[C@H]3C)C1(C)C`, the Activity was greater than 75%.

`CCCCC/C=C\C=C\C(=O)O[C@H]1C(C)=C[C@]23C(=O)[C@@H](C=C(COC(C)=O)[C@@H](O)[C@]12O)[C@H]1[C@@H](C[C@H]3C)C1(C)C` came in with an Activity greater than 75%.

For the origin of these results see ChEMBL document CHEMBL1150627, “Diterpenes from the roots of Euphorbia kansui and their in vitro effects on the cell division of Xenopus” (2002).
